Data from ChEMBL document CHEMBL3232885, “Synthesis, characterization and pharmacological screening of some novel 5-imidazopyrazole incorporated polyhydroquinoline derivatives” (Eur J Med Chem, 2014).
Converted amounts (≈) assume the structure as drawn.

Experiments:
Candida albicans = test: Antifungal activity against Candida albicans MTCC 227 assessed as growth inhibition after 24 to 48 hrs by broth microdilution method; assay type: functional
In short: (§1)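 Fungal nutrition used Sabouraud Dextrose broth with inoculum at 10⁸ CFU mL⁻¹ by turbidity. Serial compound dilutions were made in 2% DMSO in water. Growth was noted on subculture after 24 and 48 h. MIC was taken as the highest dilution preventing visible turbidity after spot subculture.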

Plasmodium falciparum = test: Antimalarial activity against chloroquine/quinine sensitive Plasmodium falciparum assessed as parasite growth inhibition after 48 hrs; assay type: functional, organism-based
Aspergillus fumigatus = test: Antifungal activity against Aspergillus fumigatus MTCC 3008 assessed as growth inhibition after 24 to 48 hrs by broth microdilution method; assay type: functional; in short: as §1
Salmonella typhi = test: Antibacterial activity against Salmonella typhi MTCC 98 assessed as growth inhibition after 24 to 48 hrs by broth microdilution method; assay type: functional, Salmonella enterica subsp. enterica serovar Typhi; conditions: Salmonella enterica
Vibrio cholerae = test: Antibacterial activity against Vibrio cholerae MTCC 3906 assessed as growth inhibition after 24 to 48 hrs by broth microdilution method; assay type: functional
Escherichia coli = test: Antibacterial activity against Escherichia coli MTCC 443 assessed as growth inhibition after 24 to 48 hrs by broth microdilution method; assay type: functional
In short: (§2)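 Bacteria were grown in Mueller-Hinton broth with inoculum adjusted to 10⁸ CFU mL⁻¹ by turbidity. Compounds were serially diluted in 2% aqueous DMSO and incubated at 37 °C overnight. Growth was checked by subculture at 24 and 48 h. MIC was taken as the highest dilution with no turbidity after spot subculture.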

Streptococcus pneumoniae = test: Antibacterial activity against Streptococcus pneumoniae MTCC 1936 assessed as growth inhibition after 24 to 48 hrs by broth microdilution method; assay type: functional; in short: as §2
[1] = test system: Mycobacterium tuberculosis; test: Antitubercular activity against Mycobacterium tuberculosis H37Rv assessed as inhibition of colony formation at 250 ug/mL after 2 to 4 weeks by Lowensteine-Jensen method relative to control; assay type: functional
Clostridium tetani = test: Antibacterial activity against Clostridium tetani MTCC 449 assessed as growth inhibition after 24 to 48 hrs by broth microdilution method; assay type: functional
[2] = test system: Mycobacterium tuberculosis; test: Antitubercular activity against Mycobacterium tuberculosis H37Rv assessed as inhibition of colony formation at 100 ug/mL after 2 to 4 weeks by Lowensteine-Jensen method relative to control; assay type: functional
Bacillus subtilis = test: Antibacterial activity against Bacillus subtilis MTCC 441 assessed as growth inhibition after 24 to 48 hrs by broth microdilution method; assay type: functional; in short: as §2

Structure (SMILES)	MIC (Candida albicans) [µg/mL]	IC50 (Plasmodium falciparum) [µg/mL]	MIC (Aspergillus fumigatus) [µg/mL]	MIC (Salmonella typhi) [µg/mL]	MIC (Vibrio cholerae) [µg/mL]	MIC (Escherichia coli) [µg/mL]	MIC (Streptococcus pneumoniae) [µg/mL]	inhibition at 250 µg/mL [1] [%]	MIC (Clostridium tetani) [µg/mL]	inhibition at 100 µg/mL [2] [%]	MIC (Bacillus subtilis) [µg/mL]
CCOC(=O)C1=C(N)N(c2cccc(O)c2)C2=C(C(=O)CC(C)(C)C2)C1c1c(C)nn(-c2ccccc2)c1-n1ccnc1 (configuration not stated)	250 (≈ 432 µM)	0.072 (≈ 0.124 µM)	1000 (≈ 1730 µM)	200 (≈ 346 µM)	125 (≈ 216 µM)	200 (≈ 346 µM)	200 (≈ 346 µM)	12	250 (≈ 432 µM)	9	500 (≈ 864 µM)
CCOC(=O)C1=C(N)N(c2ccc(O)cc2)C2=C(C(=O)CC(C)(C)C2)C1c1c(C)nn(-c2ccccc2)c1-n1ccnc1 (configuration not stated)	500 (≈ 864 µM)	0.096 (≈ 0.166 µM)	> 1000	200 (≈ 346 µM)	200 (≈ 346 µM)	200 (≈ 346 µM)	250 (≈ 432 µM)	20	200 (≈ 346 µM)	12	62.5 (≈ 108 µM)
